The results in this text go back to ChEMBL document CHEMBL4261601, “Discovery and lead identification of quinazoline-based BRD4 inhibitors” (Bioorg Med Chem Lett, 2018).

Data set [1] has as its target Bromodomain-containing protein 4 (Homo sapiens, UniProt O60885). Briefly: Displacement of biotinylated acetylated peptide from recombinant human partial length BRD4 long isoform bromodomain 1/2 (N44 to E460 residues) expressed in Escherichia coli BL21 measured after 1 hr by Bromoscan method.
Data set [2] has as its system MV4-11. Kind of data set: Cytotoxicity against human MV411 cells after 72 hrs by CellTiter-Glo assay. The data set is classed as functional, cell-based. The conditions noted are these: MV4-11, 72 h. (In general: Cellular ATP, detected with luciferase, serves as a proxy for viable cell number.)
The nature of data set [3]: Half life in CD-1 mouse at 10 mg/kg, po. In kind it is ADME, organism-based. The following applies: in vivo. In short, it runs like this: (§1)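 CD-1 mice (n = 3) received a single oral dose of 10 mg/kg. Plasma drug levels were followed over time to derive AUC0–∞, t1/2 and oral bioavailability (F%), the last relative to the iv arm.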
The subject of data set [4] is Mus musculus. Kind of data set: Cmax in CD-1 mouse at 10 mg/kg, po measured after 5 mins. The data set is classed as ADME, organism-based. The following applies: in vivo. Also on record: dose 10 mg/kg, route oral.
Data set [5] is described as follows: AUC (0 to infinity) in CD-1 mouse at 10 mg/kg, po. In kind it is ADME, organism-based. Details: dose 10 mg/kg, time infinity, route oral. The following applies: CD-1, mouse, in vivo. In a few lines: as §1

For the compound `Cc1noc(C)c1-c1ccc2nc(C(=O)N3CCN(CCN(C)C)CC3)nc(NCc3cccc(Cl)c3)c2c1`, the Kd – broadly, the constant that tells how readily two partners part at equilibrium – in data set [1] came out at 0.57 µM. Also, the IC50 (usually the point on the concentration scale where inhibition reaches its midpoint) in data set [2] amounted to 4.71 µM.
With `Cc1noc(C)c1-c1ccc2nc(N3CCN(CCN(C)C)CC3)nc(N(C)Cc3cccc(Cl)c3)c2c1`, the Kd in data set [1] is 0.27 µM. Also, in data set [2], the IC50 was found to be 5.5 µM.
The matching figures for `Cc1noc(C)c1-c1ccc2nc(C(=O)Nc3cnn(C)c3)nc(NCc3cccc(Cl)c3)c2c1`: 0.29 µM and 3.59 µM.
The matching figures for `Cc1noc(C)c1-c1ccc2nc(N3CCN(CCN(C)C)CC3)nc(NC(C)c3cccc(Cl)c3)c2c1` (stereo unspecified): 0.27 µM and 4.35 µM.
The like results for `Cc1noc(C)c1-c1ccc2nc(N3CCN(CCN(C)C)CC3)nc(NCc3ccccc3Cl)c2c1` were, in that order, 0.085 µM and 1.25 µM.
On to `Cc1noc(C)c1-c1ccc2nc(-c3ccc(CO)nc3)nc(NCc3cccc(Cl)c3)c2c1`, for which, in data set [2], the IC50 came out at 2.64 µM.
Consider `CN(C)CCN1CCN(c2nc(NCc3cccc(Cl)c3)c3cc(-c4ccc(O)nc4)ccc3n2)CC1`, for which the Kd in data set [1] stood at 0.55 µM. In data set [2], this compound yielded an IC50 of 6.07 µM.
The matching figures for `Cc1nocc1-c1ccc2nc(N3CCN(CCN(C)C)CC3)nc(NCc3cccc(Cl)c3)c2c1`: 0.36 µM and 2.97 µM.
The matching figures for `CN(C)CCN1CCN(c2nc(NCc3cccc(Cl)c3)c3cc(-c4ccn(C)c(=O)c4)ccc3n2)CC1`: 7.1 µM and 6.89 µM.
The matching figures for `Cc1noc(C)c1-c1ccc2nc(-c3cnn(CCO)c3)nc(NCc3cccc(Cl)c3)c2c1`: 0.095 µM and 1.67 µM.
As for `Cc1noc(C)c1-c1ccc2nc(N3CCN(CCN(C)C)CC3)nc(NCc3cccs3)c2c1`, the Kd in data set [1] was 0.15 µM. For the same compound, the IC50 in data set [2] was determined as 1.62 µM.
The matching figures for `Cc1noc(C)c1-c1ccc2nc(N3CCN(C(=O)CN(C)C)CC3)nc(NCc3cccc(Cl)c3)c2c1`: 0.03 µM and 1.23 µM.
The like results for `Cc1cc(-c2ccc3nc(N4CCN(CCN(C)C)CC4)nc(NCc4cccc(Cl)c4)c3c2)cnc1O` were, in that order, 0.31 µM and 1.13 µM.
The matching figures for `Cc1noc(C)c1-c1ccc2c(NCc3cccc(Cl)c3)nc(N3CCN(CCN(C)C)CC3)nc2c1`: 0.61 µM and 1.87 µM.
Regarding `Cc1noc(C)c1-c1ccc2nc(N3CCN(CC(=O)N(C)C)CC3)nc(NCc3cccc(Cl)c3)c2c1`, the Kd in data set [1] was 0.073 µM. The compound also came in with an IC50 in data set [2] of 1.73 µM.
For `Cc1noc(C)c1-c1ccc2nc(N(C)CCN(C)C)nc(NCc3cccc(Cl)c3)c2c1`, the Kd in data set [1] was 0.11 µM. The same compound yielded a half-maximal inhibitory concentration (IC50) in data set [2] of 2.97 µM.
With `CNc1nc(NCc2cccc(Cl)c2)c2cc(-c3c(C)noc3C)ccc2n1`, the IC50 in data set [2] was determined as 3.59 µM.
On to `Cc1noc(C)c1-c1ccc2nc(N3CCN(CCN(C)C)CC3)nc(NCc3cc(Cl)ccn3)c2c1`, for which the Kd in data set [1] amounted to 0.11 µM. The compound also came in with an IC50 in data set [2] of 1.6 µM.
Consider `Cc1noc(C)c1-c1ccc2nc(-c3cnn(CCC#N)c3)nc(NCc3cccc(Cl)c3)c2c1`, for which, in data set [1], the Kd stood at 0.12 µM. Moreover, in data set [2], 0.95 µM corresponded to half-maximal inhibition (IC50).
The like results for `Cc1noc(C)c1-c1ccc2nc(N3CCN(CCC(C)C)CC3)nc(NCc3cccc(Cl)c3)c2c1` were, in that order, 0.98 µM and 6.89 µM.
Turning to `Cc1ccc(NC(=O)c2nc(NCc3cccc(Cl)c3)c3cc(-c4c(C)noc4C)ccc3n2)cn1`, the Kd in data set [1] worked out at 0.62 µM. Further, the IC50 in data set [2] worked out at 4.52 µM.
Consider `Cc1noc(C)c1-c1ccc2nc(N3CCN(CCN(C)C)CC3)nc(Nc3ccc(Cl)cc3)c2c1`, for which the Kd in data set [1] amounted to 2.6 µM. The compound also had an IC50 in data set [2] of 1.51 µM.
The like results for `Cc1noc(C)c1-c1ccc2nc(N3CCN(CCN(C)C)CC3)nc(N3CCCCC3c3ccccc3)c2c1` (stereo unspecified) were, in that order, 0.06 µM and 5.07 µM.
The matching figures for `Cc1noc(C)c1-c1ccc2nc(N3CCN(C)CC3)nc(NCc3cccc(Cl)c3)c2c1`: 0.14 µM and 1.6 µM.
The like results for `Cc1n[nH]c(C)c1-c1ccc2nc(N3CCN(CCN(C)C)CC3)nc(NCc3cccc(Cl)c3)c2c1` were, in that order, 1.5 µM and 2.85 µM.
As to `Cc1noc(C)c1-c1ccc2nc(C(=O)NCc3cnn(C)c3)nc(NCc3cccc(Cl)c3)c2c1`, the Kd in data set [1] stood at 0.059 µM. Also, the IC50 in data set [2] was determined as 1.27 µM.
The matching figures for `Cc1noc(C)c1-c1ccc2nc(N3CCN(CCN(C)C)CC3)nc(N3CCCC3c3ccccc3)c2c1` (stereo unspecified): 0.25 µM and 2.54 µM.
The matching figures for `CN(C)CCN1CCN(c2nc(NCc3cccc(Cl)c3)c3cc(-c4ccnc(O)c4)ccc3n2)CC1`: 9.1 µM and 17.3 µM.
Take `CNC(=O)Cn1cc(-c2nc(NCc3cccc(Cl)c3)c3cc(-c4c(C)noc4C)ccc3n2)cn1`: half-maximal inhibition in data set [2] (IC50) required 1.01 µM.
On the same count and under the same terms, the figure for `Cc1noc(C)c1-c1ccc2nc(N3CCN(CCN(C)C)CC3)nc(N3CCOCC3c3ccccc3)c2c1` (stereo unspecified) is 1.83 µM; for `Cc1noc(C)c1-c1ccc2nc(Cl)nc(NCc3cccc(Cl)c3)c2c1` it is 11.3 µM.
With `Cc1noc(C)c1-c1ccc2nc(C(=O)NCc3cccnc3)nc(NCc3cccc(Cl)c3)c2c1`, the Kd in data set [1] was found to be 0.056 µM. The compound further returned an IC50 in data set [2] of 1.43 µM.
The like results for `Cc1noc(C)c1-c1ccc2nc(N3CCN(CCCN(C)C)CC3)nc(NCc3cccc(Cl)c3)c2c1` were, in that order, 0.097 µM and 2.36 µM.
The like results for `Cc1noc(C)c1-c1ccc2nc(C(=O)NC3CCOCC3)nc(NCc3cccc(Cl)c3)c2c1` were, in that order, 0.079 µM and 2.84 µM.
On to `Cc1noc(C)c1-c1ccc2nc(C(=O)NC3CCN(C)CC3)nc(NCc3cccc(Cl)c3)c2c1`, for which the dissociation constant Kd in data set [1] is 0.08 µM. This compound came in with an IC50 in data set [2] of 1.02 µM. Besides, in data set [3], the half-life (as a rule, the time in which the quantity being followed falls by half) is 4 h. The Cmax (commonly the highest concentration seen after dosing) in data set [4] worked out at 9 ng/mL. Moreover, the AUC(0-inf) (usually the area under the concentration-time curve extrapolated to infinity) in data set [5] was determined as 0.054 µg·h/mL.
As to `Cc1noc(C)c1-c1ccc2nc(-c3cnn(CCN(C)C)c3)nc(NCc3cccc(Cl)c3)c2c1`, the Kd in data set [1] came out at 0.056 µM. The compound further came in with an IC50 in data set [2] of 1.33 µM.
The matching figures for `Cc1noc(C)c1-c1ccc2nc(N3CCN(C(=O)CO)CC3)nc(NCc3cccc(Cl)c3)c2c1`: 0.071 µM and 1.33 µM.
The matching figures for `Cc1noc(C)c1-c1ccc2nc(N3CCN(CCN(C)C)CC3)nc(NCc3ccc(Cl)cc3)c2c1`: 0.52 µM and 3.48 µM.
With `Cc1noc(C)c1-c1ccc2nc(N3CCN(CCN(C)C)CC3)nc(N3CCC3c3ccccc3)c2c1` (stereo unspecified), in data set [1], the Kd was determined as 0.48 µM. In addition, in data set [2], the IC50 came to 4.88 µM.
The matching figures for `Cc1noc(C)c1-c1ccc2nc(N3CCN(CCN(C)C)CC3)nc(NCc3cccc(Cl)c3)c2c1`: 0.056 µM and 0.66 µM.
Regarding `Cc1oncc1-c1ccc2nc(N3CCN(CCN(C)C)CC3)nc(NCc3cccc(Cl)c3)c2c1`, the Kd in data set [1] is 1.1 µM. In addition, half-maximal inhibition in data set [2] (IC50) was put at 8.03 µM.
For `Cc1noc(C)c1-c1ccc2nc(N3CCCN(CCN(C)C)CC3)nc(NCc3cccc(Cl)c3)c2c1`, the Kd in data set [1] came out at 0.15 µM. For the same compound, the IC50 in data set [2] turned out to be 2.1 µM.
The matching figures for `Cc1noc(C)c1-c1ccc2[nH]c(=O)cc(NCc3cccc(Cl)c3)c2c1`: 0.055 µM and 1.8 µM.
For `Cc1noc(C)c1-c1ccc2nc(N3CCN(CCN(C)C)CC3)nc(N[C@@H](CO)c3ccccc3)c2c1`, the Kd in data set [1] amounted to 0.13 µM. Besides, the IC50 in data set [2] was 2.1 µM.
The like results for `Cc1noc(C)c1-c1ccc2nc(N3CCN(CCN(C)C)CC3)nc(NCc3cccc(F)c3)c2c1` were, in that order, 0.17 µM and 1.23 µM.
The matching figures for `Cc1noc(C)c1-c1ccc2nc(N3CCN(CCO)CC3)nc(NCc3cccc(Cl)c3)c2c1`: 0.056 µM and 1.67 µM.
Turning to `Cc1noc(C)c1-c1ccc2nc(-n3cc(CCO)cn3)nc(NCc3cccc(Cl)c3)c2c1`, inhibition in data set [2] was half-maximal at 3.08 µM (IC50).
Consider `Cc1noc(C)c1-c1ccc2nc(N3CCN(CCN(C)C)CC3)nc(NC3(c4cccc(Cl)c4)CC3)c2c1`, for which the Kd in data set [1] turned out to be 0.086 µM. In data set [2], this compound yielded an IC50 of 1.6 µM.
The like results for `Cc1noc(C)c1-c1ccc2nc(N3CCN(CCN(C)C)CC3)nc(NCCc3ccc(Cl)cc3)c2c1` were, in that order, 3 µM and 6.65 µM.
Consider `Cc1noc(C)c1-c1ccc2nc(N3CCN(CCN(C)C)CC3)nc(NCc3cncc(Cl)c3)c2c1`, for which the Kd in data set [1] came to 0.079 µM. In data set [2], the IC50 turned out to be 1.37 µM.
The like results for `Cc1noc(C)c1-c1ccc2nc(-c3cnn(CC(N)=O)c3)nc(NCc3cccc(Cl)c3)c2c1` were, in that order, 0.13 µM and 0.66 µM.
Turning to `COCCn1cc(-c2nc(NCc3cccc(Cl)c3)c3cc(-c4c(C)noc4C)ccc3n2)cn1`, the Kd in data set [1] is 0.092 µM. This compound returned an IC50 in data set [2] of 1.87 µM.
